Sequences and labels used below:
B1: tRNA (parent)
chain: GUUCCGUUGGCGUAAUGGUAACGCGUCUCCCUCCUAAGGAGAAGACUGCGGGUUCGAGUCCCGUACGGAACG

This sample holds only a part of the variants without activity.

Variants of B1 are the subject of this data set. Description: yeast fitness relative to wild type (ratio to wild type); higher = fitter; tRNA-Arg(CCU), competitive growth, 37 C, YPD. The method in brief:
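Gene amplicons from the start population and from each of six end populations were read by 100-nucleotide paired-end sequencing. Those end populations came from pooled Saccharomyces cerevisiae strains carrying tRNA-Arg(CCU) gene variants at the native locus, competed in YPD at 37°C for 24 hours. Fitness relative to wild type was worked out from changes in genotype frequencies. Genotypes needed ≥ 100 starting reads, and estimates < 0.5 were set to 0.5.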
As to A14G C34A C49U G51C C61U, the yeast fitness is at most 0.5.

For A14U A69C, the yeast fitness was 0.635.

For the variant A14U A69G, the yeast fitness stood at 0.608.

In the case of A14G C49A C61U C62G, the yeast fitness is at most 0.5.

Regarding A14G G38A A43G, the yeast fitness is at most 0.5.

Take A14G C33U U47A G51C C62U: the yeast fitness is 0.514.

For the variant A14G G48C U64G, the yeast fitness was 0.503.

Take A14G G48C U64C: the yeast fitness was determined as 0.715.

For the variant A14G U28C G68A, the yeast fitness was at most 0.5.

With A14G U32C, the yeast fitness was 0.931.

As for A14U A37C C46U G51C C66G, the yeast fitness amounted to 0.529.

On to A14U C24G A57C A65G, for which the yeast fitness is at most 0.5.

With A14G G39C, the yeast fitness stood at 0.678.

Take A14G G38C A65C: the yeast fitness is at most 0.5.

For A14G G23C, the yeast fitness is 0.692.

On to A14G G23A, for which the yeast fitness was 0.559.

For A14G C46G C62U, the yeast fitness came to 0.725.

Turning to A14U A21G C61G A70U, the yeast fitness is at most 0.5.

Consider A14G C31U, for which the yeast fitness was determined as 0.932.

A14G C31A: the yeast fitness is 0.752.

In the case of A14G G17C C24U C49U A69U, the yeast fitness was at most 0.5.

In the case of A14U A40U G58C, the yeast fitness was 0.547.

With A14G U26C U28A A65U, the yeast fitness is at most 0.5.

For the variant A14U C22G A43U A57C G63C C66U, the yeast fitness is at most 0.5.

Consider A14G U32C A42G U59C, for which the yeast fitness is at most 0.5.

As to A14U A15C C31G A43U A70G, the yeast fitness was found to be 0.556.

On to A14U A43G C49U, for which the yeast fitness is at most 0.5.

As for A14U C24G C31A A40G G44C, the yeast fitness is at most 0.5.

Regarding A14U A37C C62A C66A, the yeast fitness was determined as 0.574.

Take A14G U26G U54G A69U: the yeast fitness is at most 0.5.

In the case of A14U A40U, the yeast fitness turned out to be 0.597.

Take A14U A40G: the yeast fitness was determined as 0.707.

For A14G U19G C46U A57G A70C, the yeast fitness was at most 0.5.

Regarding A14G G18C G50C, the yeast fitness is at most 0.5.

For the variant A14U A21C C22U C33G A57U C60G G68C, the yeast fitness is at most 0.5.

Consider A14G C49G, for which the yeast fitness was determined as 0.815.

Turning to A14G C49U, the yeast fitness is 0.908.

Regarding A14U A36U G63A, the yeast fitness came out at 0.533.

As for A14G C31G C33U G38C G58C C66G, the yeast fitness was at most 0.5.

For A14G G17A C34U C55G, the yeast fitness is at most 0.5.

On to A14U A40C C66A, for which the yeast fitness was at most 0.5.

On to A14U C24G A36U, for which the yeast fitness was at most 0.5.

As for A14G G58C A65C, the yeast fitness was determined as 0.593.

Turning to A14G C49G A57G, the yeast fitness was 0.557.

In the case of A14G G44A A57U, the yeast fitness came out at 0.576.

In the case of A14U C24G A36G G68U, the yeast fitness is at most 0.5.

As to A14G U59C, the yeast fitness turned out to be 0.923.

Regarding A14G U59G, the yeast fitness is 0.774.

For A14G C49U U64A, the yeast fitness amounted to 0.537.

Consider A14G U26G G52C C60A, for which the yeast fitness is 0.616.

In the case of A14U A36G A40G, the yeast fitness was at most 0.5.

Take A14G G18A C30U: the yeast fitness worked out at 0.809.

Regarding A14G C31G A37U, the yeast fitness was found to be 0.533.

As for A14U C22U, the yeast fitness worked out at 0.54.

Regarding A14G C61A A69C, the yeast fitness was at most 0.5.

In the case of A14U C22U A40U G44C, the yeast fitness is at most 0.5.

For A14U A20U G63A, the yeast fitness was at most 0.5.

A14U A15U C27A C29G G44C C66A A70G: the yeast fitness is at most 0.5.

Turning to A14G U26C A37G, the yeast fitness is at most 0.5.

Regarding A14G U19G G48C U54G A65C, the yeast fitness is at most 0.5.

As to A14U C22U A40U G44C A57C, the yeast fitness was determined as 0.635.

For A14G G18C C31A A69U, the yeast fitness was at most 0.5.

Regarding A14U A37C G44A A70G, the yeast fitness came out at 0.551.

On to A14U A43U A45G G68A, for which the yeast fitness was at most 0.5.

Turning to A14G G25A C46G A57C, the yeast fitness was at most 0.5.

For the variant A14G U35G A40G A57G, the yeast fitness is at most 0.5.

In the case of A14U A37C G44A, the yeast fitness stood at 0.757.

For A14U A36U G41A C49G, the yeast fitness is at most 0.5.

For the variant A14U A42C C46A, the yeast fitness was at most 0.5.

Turning to A14G G17C C55A, the yeast fitness was at most 0.5.

A14U A21G G39C A45G U53C C62U: the yeast fitness is at most 0.5.

For the variant A14G G25A A40U C49U C60A G63A, the yeast fitness was at most 0.5.

As for A14U A20C C22U C24U C49G U53A G56C, the yeast fitness is 0.547.

With A14G U19C U59A, the yeast fitness is at most 0.5.

A14U C24G C31A A40G G44C C55U A69U: the yeast fitness was at most 0.5.

Take A14G U19C C31G A37U A65U: the yeast fitness was at most 0.5.

As for A14U A21C G41A A45G, the yeast fitness was at most 0.5.

On to A14G G48A C61A G68U, for which the yeast fitness is at most 0.5.

As to A14G G50A, the yeast fitness amounted to 0.907.

Take A14U A45G U53C A65U: the yeast fitness was at most 0.5.

Take A14U A20G C24A C31U C33U A37U G48A A69U: the yeast fitness was at most 0.5.

As for A14G G25C C31U, the yeast fitness was found to be 0.692.

Take A14U A21C A36C C49A C66G: the yeast fitness was at most 0.5.

As to A14G G68U A70U, the yeast fitness is at most 0.5.

A14G G39C A70U: the yeast fitness came to 0.717.

A14G C46A A57G: the yeast fitness came out at 0.743.

For the variant A14G U19G, the yeast fitness was found to be 0.856.

On to A14G U19A, for which the yeast fitness is 0.809.

With A14G G58A A65U, the yeast fitness was 0.782.

In the case of A14G U35G G52C, the yeast fitness is at most 0.5.

Turning to A14G G17A, the yeast fitness came to 0.735.

For A14G C31G A37U A65U, the yeast fitness was 0.529.

Consider A14G G58C, for which the yeast fitness was 0.989.

Regarding A14G G18C C29G C34U A45C, the yeast fitness is at most 0.5.

Take A14G G48C G50A: the yeast fitness turned out to be 0.546.

For the variant A14G C55U, the yeast fitness is 0.553.

For A14G C55A, the yeast fitness is at most 0.5.

In the case of A14G C30U A43C G52A, the yeast fitness was at most 0.5.

Take A14G G50C A69U: the yeast fitness was at most 0.5.

In the case of A14G G25A C30A G52C, the yeast fitness was 0.548.

As for A14G G18A U32A G44A A65C, the yeast fitness was at most 0.5.

Consider A14G C46G A69U, for which the yeast fitness is 0.861.

Regarding A14U A15U C49A G51C U59A, the yeast fitness was at most 0.5.

Take A14U A42U A65G A69C: the yeast fitness is at most 0.5.

With A14G G18C C24G U28C C30U G48C U53A, the yeast fitness came to 0.665.

For the variant A14G U19C A21U G68U, the yeast fitness is at most 0.5.

As for A14U C22G C60G, the yeast fitness is at most 0.5.

With A14G C55U A69U, the yeast fitness was at most 0.5.

Consider A14G C34G C61A, for which the yeast fitness was at most 0.5.

Turning to A14G C31G U54G A57C C62U, the yeast fitness was at most 0.5.

In the case of A14G G23A U35C A37C, the yeast fitness turned out to be 0.5.

On to A14G C62U G68C, for which the yeast fitness is at most 0.5.

As for A14G G41A, the yeast fitness amounted to 0.981.

For the variant A14G G44A C46A G52A C66U, the yeast fitness is at most 0.5.

In the case of A14G G48A, the yeast fitness turned out to be 0.868.

For the variant A14U A65C, the yeast fitness is 0.611.

For the variant A14U A65G, the yeast fitness stood at 0.559.

A14U A65U: the yeast fitness was 0.639.

In the case of A14G G44C, the yeast fitness came out at 0.928.

Turning to A14G G44A, the yeast fitness is 0.894.

For A14G U32A C62U, the yeast fitness is at most 0.5.

In the case of A14G U16G A36U G68C, the yeast fitness was at most 0.5.

For the variant A14G C34G, the yeast fitness was determined as 0.608.

In the case of A14U A40U A69U, the yeast fitness was determined as 0.592.

Regarding A14U A45U A69C, the yeast fitness is 0.539.

For the variant A14U C24G A42C, the yeast fitness worked out at 0.531.

For the variant A14U C22U A36U, the yeast fitness is 0.571.

For the variant A14U A36U G38A U54A, the yeast fitness is 0.536.

Consider A14G C34G A43C, for which the yeast fitness worked out at 0.591.

Take A14U C22U G25A C55G C60U: the yeast fitness was at most 0.5.

Turning to A14U A20G G44C, the yeast fitness was at most 0.5.

Consider A14U A57C, for which the yeast fitness is at most 0.5.

For the variant A14U A57U, the yeast fitness is at most 0.5.

In the case of A14U A21C A36C C49A A65G C66G, the yeast fitness turned out to be 0.567.

A14G C46G G51C: the yeast fitness was at most 0.5.

As to A14G C34A A69C, the yeast fitness was determined as 0.605.

As for A14G C30G A42U A45G A69U, the yeast fitness was at most 0.5.

In the case of A14G U16C, the yeast fitness is 0.897.

As for A14G U16G, the yeast fitness worked out at 0.742.

For A14G G25A C30A A42C, the yeast fitness is at most 0.5.

On to A14G U28C, for which the yeast fitness came out at 0.692.

On to A14G G25A U32A, for which the yeast fitness is 0.56.

For the variant A14U C24G G41A G44A, the yeast fitness was at most 0.5.

Turning to A14U A43C C46U, the yeast fitness was at most 0.5.

Take A14G C49G C66U: the yeast fitness amounted to 0.526.

Turning to A14G C33U A40U C62G, the yeast fitness worked out at 0.68.

For the variant A14G C34G A43C A65G, the yeast fitness is 0.558.

With A14G C34U C66U A70U, the yeast fitness is at most 0.5.

With A14G G48A G68A, the yeast fitness was at most 0.5.

With A14G U28G C29U C49U U54A C55U A70C, the yeast fitness was determined as 0.603.

Regarding A14G U35C C62G A65G, the yeast fitness was determined as 0.635.

In the case of A14U A15G A45C G50A C62U, the yeast fitness was 0.526.

Regarding A14U A15G A21C, the yeast fitness amounted to 0.536.

Consider A14G C30U C46U G50A, for which the yeast fitness was 0.602.

A14G U35A: the yeast fitness came out at 0.561.

Regarding A14G U35C, the yeast fitness is 0.635.

Turning to A14G U16G C29G G58A, the yeast fitness is at most 0.5.

As to A14G G17C C24U A69U, the yeast fitness was at most 0.5.

As for A14U A36U A69U, the yeast fitness turned out to be 0.629.

As to A14G G17A A37U C62G, the yeast fitness was at most 0.5.

Regarding A14U A15C C31A, the yeast fitness is at most 0.5.

For A14G C30G A36C, the yeast fitness was determined as 0.525.

As for A14U A20U C66U G67A, the yeast fitness is at most 0.5.

As to A14G G41A U47A, the yeast fitness was 0.591.

As for A14G G18C, the yeast fitness worked out at 0.559.

For A14U A20U A42G A65C A69C A70G, the yeast fitness was at most 0.5.

Turning to A14G U26C C30U, the yeast fitness is 0.567.

Values taken from the RNAGym collection of RNA variant scans (doi:10.1126/science.aae0568).
